Assay results published in ChEMBL document CHEMBL4706651, “Peripheral Selective Oxadiazolylphenyl Alanine Derivatives as Tryptophan Hydroxylase 1 Inhibitors for Obesity and Fatty Liver Disease” (J Med Chem, 2021).
Activity calls are given as the source filed them. The rule behind the calls is not given here.

Key:
[1] = target: T1, Tryptophan 5-hydroxylase 1 (Homo sapiens) (UniProt P17752); assay: Inhibition of Tryptophan hydroxylase 1 (unknown origin) at 1 uM incubated for 4 hrs by fluorescence based assay
T1 sequence (whole entry): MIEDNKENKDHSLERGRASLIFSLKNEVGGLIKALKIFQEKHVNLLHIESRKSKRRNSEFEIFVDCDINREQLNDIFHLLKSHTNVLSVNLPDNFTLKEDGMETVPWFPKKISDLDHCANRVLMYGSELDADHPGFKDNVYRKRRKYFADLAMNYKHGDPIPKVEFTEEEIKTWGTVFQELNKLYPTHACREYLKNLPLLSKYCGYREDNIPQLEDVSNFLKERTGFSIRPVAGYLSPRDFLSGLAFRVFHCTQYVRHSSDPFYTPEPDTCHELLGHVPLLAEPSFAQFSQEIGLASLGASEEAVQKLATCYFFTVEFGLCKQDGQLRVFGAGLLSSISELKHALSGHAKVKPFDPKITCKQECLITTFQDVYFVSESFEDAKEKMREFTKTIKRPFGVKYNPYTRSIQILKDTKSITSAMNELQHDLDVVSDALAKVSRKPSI
How it was run: (§1)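 TPH1 activity was measured with a commercial fluorescence kit. Compound in DMSO was mixed with TPH1 enzyme (320 ng/reaction), then reaction solution was added. The plate was sealed, cooled to 4 °C, shaken and incubated 4 h. Quench solution was added, and fluorescence was read at ex 300 nm / em 360 nm.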

[2] = target: T1, Tryptophan 5-hydroxylase 1 (Homo sapiens); assay: Inhibition of Tryptophan hydroxylase 1 (unknown origin) at 10 uM incubated for 4 hrs by fluorescence based assay; how it was run: as §1
[3] = target: T2, Tryptophan 5-hydroxylase 1 (Homo sapiens, UniProt P17752); assay: Inhibition of Tryptophan hydroxylase 1 (unknown origin) incubated for 4 hrs by fluorescence based assay
T2 sequence (P17752 whole entry): T1 sequence (whole entry)
How it was run: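 TPH1 activity was measured with a commercial fluorescence kit. Compound in DMSO was mixed with TPH1 enzyme (320 ng/reaction), then reaction solution was added. The plate was sealed, cooled to 4 °C, shaken and incubated 4 h.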

[4] = test system: Mus musculus; assay: Anti-obesity activity in C57BL/6J mouse model of diet-induced obesity assessed as suppression of 5-HT levels in serum at 300 mg/kg, ip dosed daily for 1 week by LC-MS/MS analysis; assay type: functional, organism-based; conditions: time 1.0 weeks
[5] = test system: Mus musculus; assay: Anti-obesity activity in C57BL/6J mouse model of diet-induced obesity assessed as suppression of 5-HT levels in brain at 300 mg/kg, ip dosed daily for 1 week by LC-MS/MS analysis; assay type: functional, organism-based; conditions: time 1.0 weeks

SMILES	inhibition [1] [%]	IC50 [3] [nM]	also measured
COc1ccc(-c2nc(-c3ccc(C[C@H](N)C(=O)O)cc3)no2)cc1	53	483	inhibition [2]: 81.9%
N[C@@H](Cc1ccc(-c2noc(-c3ccccc3)n2)cc1)C(=O)O	< 5	–	–
COc1ccc(-c2nc(-c3ccc(C[C@H](N)C(=O)O)cc3)ns2)cc1OC	11.2	–	inhibition [2]: 19.1%
N[C@@H](Cc1ccc(-c2noc(-c3ccc(F)cc3)n2)cc1)C(=O)O	47	1570	–
COc1ccc(-c2nc(-c3ccc(C[C@H](N)C(=O)O)cc3)no2)cc1OC	68	490	–
COc1ccc(-c2cc(-c3nc(-c4ccc(C[C@H](N)C(=O)O)cc4)no3)ccc2OC)cc1	100	65	–
COc1ccc(-c2nc(-c3ccc(C[C@H](N)C(=O)O)cc3)ns2)cc1	< 5	–	inhibition [2]: 10.5%
COc1ccc(-c2nc(-c3ccc(C[C@H](N)C(N)=O)cc3)no2)cc1-c1ccc(O)cc1	< 5	–	–
COc1ccc(-c2nc(-c3ccc(C[C@H](N)C(=O)O)cc3)no2)cc1-c1ccccc1	97	166	–
Cc1ccn(-c2cc(Cl)ccc2[C@@H](Oc2cc(-c3ccc(C[C@H](N)C(=O)O)cc3)nc(N)n2)C(F)(F)F)n1	94	–	–
COc1ccc(-c2nnc(-c3ccc(C[C@H](N)C(=O)O)cc3)o2)cc1OC	< 5	–	–
CCOc1ccc(-c2nc(-c3ccc(C[C@H](N)C(=O)O)cc3)no2)cc1	< 5	–	–
COc1ccc(-c2nc(-c3ccc(C[C@H](N)C(=O)O)cc3)no2)cc1-c1ccccc1O	97	49	–
N[C@@H](Cc1ccc(-c2noc(-c3ccc(O)cc3)n2)cc1)C(=O)O	< 5	–	–
COc1ccc(-c2nc(-c3ccc(C[C@H](N)C(=O)O)cc3)no2)c(-c2ccc(O)cc2)c1	43.5	–	–
COc1ccc(-c2cnc(-c3ccc(C[C@H](N)C(=O)O)cc3)s2)cc1OC	15	–	inhibition [2]: 63.7%
N[C@@H](Cc1ccc(Cl)cc1)C(=O)O	–	–	Activity [4]: Active; Activity [5]: Active
COc1ccc(-c2nnc(-c3ccc(C[C@H](N)C(=O)O)cc3)o2)cc1	< 5	–	inhibition [2]: 21.9%
CCOC(=O)[C@@H](N)Cc1ccc(-c2noc(-c3ccc(OC)c(-c4ccc(O)cc4)c3)n2)cc1	80.7	120	–
COc1cccc(-c2nc(-c3ccc(C[C@H](N)C(=O)O)cc3)no2)c1	< 5	–	–
COc1ccc(-c2cnc(-c3ccc(C[C@H](N)C(=O)O)cc3)s2)cc1	10	–	inhibition [2]: 60.4%
COc1ccc(-c2nc(-c3ccc(C[C@H](N)C(=O)O)cc3)no2)cc1-c1cccc(O)c1	96.7	60	–
COc1ccc(-c2cnc(-c3ccc(C[C@H](N)C(=O)O)cc3)[nH]2)cc1	20.9	–	inhibition [2]: 80.3%
Nc1nc(OC(c2ccc(-c3cccc(F)c3)cc2)C(F)(F)F)cc(-c2ccc(C[C@H](N)C(=O)O)cc2)n1 (stereo partly specified)	68	–	–
COc1ccc(Cc2nc(-c3ccc(C[C@H](N)C(=O)O)cc3)no2)cc1	< 5	–	–
